ChEMBL document CHEMBL1142736, “Synthesis of novel diarylpyrimidine analogues and their antiviral activity against human immunodeficiency virus type 1” (J Med Chem, 2005)

What was measured:
[1] = test system: Human immunodeficiency virus 1; experiment: Effective concentration against human immunodeficiency virus type 1 mutated at 100I+103N; type: functional, organism-based
[2] = test system: Human immunodeficiency virus 1; experiment: Ratio of CC50 and EC50 against wild type human immunodeficiency virus type 1 LAI strain; type: functional
[3] = test system: Human immunodeficiency virus 1; experiment: Effective concentration against human immunodeficiency virus type 1 mutated at 181C; type: functional, organism-based
[4] = test system: Human immunodeficiency virus 1; experiment: Effective concentration against human immunodeficiency virus type 1 mutated at 100I; type: functional, organism-based
[5] = test system: Human immunodeficiency virus 1; experiment: Effective concentration against human immunodeficiency virus type 1 mutated at 227L+106A; type: functional, organism-based
[6] = Cytotoxic concentration against wild type human immunodeficiency virus type 1 […] strain; details: Human immunodeficiency virus 1
In short: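 MT-4 cells, 30,000 cells/well, were mock-infected (virus at 200-250 CCID50/well for the infected wells) and exposed to a range of compound concentrations. Plates were held at 37 °C with 5% CO2.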

[7] = test system: Human immunodeficiency virus 1; experiment: Effective concentration against human immunodeficiency virus type 1 mutated at 188L; type: functional, organism-based
[8] = test system: Human immunodeficiency virus 1; experiment: Effective concentration against human immunodeficiency virus type 1 mutated at 227C; type: functional, organism-based
[9] = test system: Human immunodeficiency virus 1; experiment: Effective concentration against human immunodeficiency virus type 1 mutated at 103N; type: functional, organism-based
[10] = test system: Human immunodeficiency virus 1; experiment: Effective concentration for the inhibition of wild type human immunodeficiency virus type 1 LAI strain; type: functional, organism-based
[11] = test system: Human immunodeficiency virus 1; experiment: Effective concentration against human immunodeficiency virus type 1 mutated at 103N+181C; type: functional, organism-based
[12] = test system: Human immunodeficiency virus 1; experiment: Effective concentration against human immunodeficiency virus type 1 mutated at 103N+181C; ND:Not determined; type: functional, organism-based

SMILES | EC50 [1] | Selectivity index [2] | EC50 [3] | EC50 [4] | EC50 [5] | CC50 [6] | EC50 [7] | EC50 [8] | EC50 [9] | EC50 [10] | EC50 [11] | EC50 [12]
Cc1cc(-c2ccc(C#N)o2)cc(C)c1Nc1ccnc(Nc2ccc(C#N)cc2)n1 | 500 nM | 3162 | 40 nM | 31.6 nM | 31.6 nM | 10 µM | 31.6 nM | 31.6 nM | 7.95 nM | 4 nM | – | –
Cc1cc(COCCC#N)cc(C)c1Nc1ccnc(Nc2ccc(C#N)cc2)n1 | – | 15873 | 31.6 nM | 25.1 nM | 125 nM | 10 µM | 40 nM | 10 nM | 3.16 nM | 0.63 nM | – | –
C/C(=C\C#N)c1cc(C)c(Nc2ccnc(Nc3ccc(C#N)cc3)n2)c(C)c1 | 2.51 nM | 30000 | 2.51 nM | 0.8 nM | 5 nM | 30 µM | 4 nM | 5 nM | 1 nM | 1 nM | 2.51 nM | –
Cc1cc(CC(C)C#N)cc(C)c1Nc1ccnc(Nc2ccc(C#N)cc2)n1 (stereo not drawn) | 12.5 nM | 1578 | 2 nM | 1 nM | 3.16 nM | 1 µM | 50 nM | 6.31 nM | 0.63 nM | 0.63 nM | 5 nM | –
Cc1cc(/C=C(/C#N)CC#N)cc(C)c1Nc1ccnc(Nc2ccc(C#N)cc2)n1 | – | 5012 | 6.31 nM | 31.6 nM | 25.1 nM | 2 µM | 31.6 nM | 12.5 nM | 6.31 nM | 0.4 nM | – | –
Cc1cc(/C=C/C#N)cc(C)c1Nc1ccnc(Nc2ccc(C#N)cc2)n1 [RILPIVIRINE] | 7.95 nM | – | 1.26 nM | 0.4 nM | 1 nM | 30 µM | 2 nM | 2 nM | 0.3 nM | – | 1 nM | –
Cc1cc(CCC#N)cc(C)c1Nc1ccnc(Nc2ccc(C#N)cc2)n1 | 31.6 nM | 4782 | 12.5 nM | 7.95 nM | 4 nM | 3 µM | 20 nM | 4 nM | 0.4 nM | 0.63 nM | 2.51 nM | –
C/C(C#N)=C/c1cc(C)c(Nc2ccnc(Nc3ccc(C#N)cc3)n2)c(C)c1 | > 10000 nM | 3750 | 4 nM | 31.6 nM | 5 nM | 3 µM | 31.6 nM | 5 nM | 1 nM | 0.8 nM | 20 nM | –
Cc1cc(C#N)cc(C)c1Nc1ccnc(Nc2ccc(C#N)cc2)n1 | 1000 nM | 12500 | 6.3 nM | 31 nM | 12.6 nM | 5 µM | 7.9 nM | 100 nM | 2 nM | 0.4 nM | 31 nM | –
Cc1ccnc2c1NC(=O)c1cccnc1N2C1CC1 [NEVIRAPINE] | – | >500 | 10000 nM | 316 nM | – | 20 µM | > 10000 nM | – | 6310 nM | 39.8 nM | > 10000 nM | –
Cc1cc(/C=C\C#N)cc(C)c1Nc1ccnc(Nc2ccc(C#N)cc2)n1 | 794 nM | – | 5 nM | 6.3 nM | 4 nM | 30 µM | 31 nM | 4 nM | 1.6 nM | 0.6 nM | 39.8 nM | –
CC(C)Nc1cccnc1N1CCN(C(=O)c2cc3cc(NS(C)(=O)=O)ccc3[nH]2)CC1 [DELAVIRDINE] | – | >300 | 2000 nM | 2510 nM | – | > 20 µM | 1260 nM | – | 2510 nM | 63.1 nM | – | 20 µM
Cc1cc(CC#N)cc(C)c1Nc1ccnc(Nc2ccc(C#N)cc2)n1 | – | 12589 | 25.1 nM | 40 nM | 125 nM | 10 µM | 25.1 nM | 10 nM | 7.95 nM | 0.8 nM | – | –
C/C(C#N)=C\c1cc(C)c(Nc2ccnc(Nc3ccc(C#N)cc3)n2)c(C)c1 | 7.95 nM | 25000 | 1.6 nM | 0.6 nM | 4 nM | 20 µM | 3.16 nM | 2.51 nM | 0.6 nM | 0.8 nM | 2 nM | –
Cc1cc(/C(Cl)=C/C#N)cc(C)c1Nc1ccnc(Nc2ccc(C#N)cc2)n1 | 31.6 nM | 7500 | 6.31 nM | 2.51 nM | 7.95 nM | 30 µM | 7.95 nM | 31.6 nM | 2 nM | 4 nM | 6.31 nM | –
O=C1Nc2ccc(Cl)cc2[C@@](C#CC2CC2)(C(F)(F)F)O1 [EFAVIRENZ] | > 10000 nM | – | 2 nM | 40 nM | – | 10 µM | 160 nM | 160 nM | 40 nM | – | 40 nM | –
Cc1cc(/C=C/CC#N)cc(C)c1Nc1ccnc(Nc2ccc(C#N)cc2)n1 | 251 nM | 10000 | 31.6 nM | 40 nM | 50 nM | 10 µM | 20 nM | 40 nM | 2.51 nM | 1 nM | 1 nM | –
